The values that follow come from ChEMBL document CHEMBL1143707, “7-Arylpiperazinylalkyl and 7-tetrahydroisoquinolinylalkyl derivatives of 8-alkoxy-purine-2,6-dione and some of their purine-2,6,8-trione analogs as 5-HT(1A), 5-HT(2A), and 5-HT(7) serotonin receptor ligands” (Bioorg Med Chem, 2007).

pKi: −log10 of the molar value.

Assay [1] addresses T1, 5-hydroxytryptamine receptor 1A (Rattus norvegicus, UniProt P19327).
T1 sequence (P19327 whole entry): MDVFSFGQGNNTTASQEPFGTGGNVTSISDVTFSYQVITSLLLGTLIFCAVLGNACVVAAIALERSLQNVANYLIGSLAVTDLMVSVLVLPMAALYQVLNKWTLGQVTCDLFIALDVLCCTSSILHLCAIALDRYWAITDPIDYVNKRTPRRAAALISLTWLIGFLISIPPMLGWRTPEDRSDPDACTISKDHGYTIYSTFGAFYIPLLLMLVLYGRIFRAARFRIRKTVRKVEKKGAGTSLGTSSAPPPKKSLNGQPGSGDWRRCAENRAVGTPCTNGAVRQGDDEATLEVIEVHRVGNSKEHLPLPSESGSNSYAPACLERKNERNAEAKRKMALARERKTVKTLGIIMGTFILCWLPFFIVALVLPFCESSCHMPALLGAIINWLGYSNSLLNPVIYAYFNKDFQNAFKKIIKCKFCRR
The experiment in a line: Displacement of [3H]8-OH-DPAT from rat brain 5HT1A receptor. The gist of the method:
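Rat hippocampal membranes; 1 nM [3H]-8-OH-DPAT; nonspecific binding with 10 μM 5-HT; 8–10 competitor concentrations in triplicate, ≥3 experiments; GF/B filtration, ice-cold buffer washes, scintillation counting; Ki by nonlinear regression with Cheng–Prusoff.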

The target of assay [2] is 5-hydroxytryptamine receptor 2A (Rattus norvegicus, UniProt P14842). The experiment in a line: Displacement of [3H]ketanserin from rat brain 5HT2A receptor. The gist of the method:
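Rat brain membranes; 0.6 nM [3H]-ketanserin; nonspecific binding with 1 μM methysergide; 8–10 competitor concentrations in triplicate, ≥3 experiments; GF/B filtration, scintillation counting; Ki via Cheng–Prusoff.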

The target in assay [3] is 5-hydroxytryptamine receptor 7 (Rattus norvegicus, UniProt P32305). The experiment in a line: Displacement of [3H]5CT from 5HT7 receptor in Wistar rat hyphalamic membrane. Type of assay: cell membranes.
Sequence of 5-hydroxytryptamine receptor 7 (P32305 whole entry): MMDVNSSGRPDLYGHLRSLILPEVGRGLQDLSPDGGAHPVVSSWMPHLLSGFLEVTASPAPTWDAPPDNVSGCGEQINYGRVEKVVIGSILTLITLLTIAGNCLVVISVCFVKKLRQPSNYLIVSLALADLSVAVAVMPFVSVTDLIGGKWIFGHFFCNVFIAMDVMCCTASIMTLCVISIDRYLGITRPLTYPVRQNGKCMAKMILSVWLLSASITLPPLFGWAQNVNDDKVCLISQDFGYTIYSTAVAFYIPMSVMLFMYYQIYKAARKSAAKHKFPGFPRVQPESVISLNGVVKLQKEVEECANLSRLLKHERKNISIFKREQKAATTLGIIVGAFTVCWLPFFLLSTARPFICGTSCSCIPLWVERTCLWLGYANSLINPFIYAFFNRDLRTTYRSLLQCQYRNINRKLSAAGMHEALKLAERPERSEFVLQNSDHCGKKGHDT

Sequence of 5-hydroxytryptamine receptor 2A (P14842 whole entry): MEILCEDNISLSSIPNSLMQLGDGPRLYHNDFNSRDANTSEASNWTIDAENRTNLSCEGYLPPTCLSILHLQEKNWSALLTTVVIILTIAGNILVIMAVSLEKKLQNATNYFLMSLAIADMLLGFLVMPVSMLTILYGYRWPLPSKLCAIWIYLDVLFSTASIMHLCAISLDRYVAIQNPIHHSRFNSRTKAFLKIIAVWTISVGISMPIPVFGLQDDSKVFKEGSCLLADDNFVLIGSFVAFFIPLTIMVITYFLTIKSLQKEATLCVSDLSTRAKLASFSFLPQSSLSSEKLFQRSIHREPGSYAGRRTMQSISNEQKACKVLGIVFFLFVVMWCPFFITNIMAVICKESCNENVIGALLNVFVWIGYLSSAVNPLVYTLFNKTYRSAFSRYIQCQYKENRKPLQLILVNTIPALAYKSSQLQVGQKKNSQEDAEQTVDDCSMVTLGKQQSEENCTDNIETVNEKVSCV

Regarding `Cn1c(=O)c2c([nH]c(=O)n2CCCCN2CCN(c3ccccc3)CC2)n(C)c1=O`, the pKi in assay [1] was 5.82; in assay [2], 6.25; in assay [3], 5.74.

Consider `CCCOc1nc2c(c(=O)n(C)c(=O)n2C)n1CCCN1CCN(c2cccc(Cl)c2)CC1`, for which the negative logarithm of the Ki (pKi) is 6.54 in assay [1], 7.60 in assay [2] and 6.57 in assay [3].

On to `CCOc1nc2c(c(=O)n(C)c(=O)n2C)n1CCCN1CCN(c2ccccc2)CC1`, for which the results for the pKi in assay [1], in assay [2] and in assay [3] were 5.89, 6.75 and 6.32, respectively.

On to `CCCOc1nc2c(c(=O)n(C)c(=O)n2C)n1CCCCN1CCN(c2ccccc2)CC1`, for which the results for the pKi in assay [1], in assay [2] and in assay [3] were 6.89, 7.24 and 6.17, respectively.

`CCOc1nc2c(c(=O)n(C)c(=O)n2C)n1CCCCN1CCN(c2ccccc2)CC1`: the pKi is 7.17 in assay [1], 6.88 in assay [2] and 6.71 in assay [3].

`CCCOc1nc2c(c(=O)n(C)c(=O)n2C)n1CCCN1CCN(c2ccccc2)CC1`: the pKi in assay [1] is 6.10; in assay [2] it was 7.29; in assay [3], 6.01.

As to `CCCOc1nc2c(c(=O)n(C)c(=O)n2C)n1CCCCN1CCc2ccccc2C1`, the pKi was 6.48 in assay [1], 6.04 in assay [2] and 7.24 in assay [3].

As for `Cn1c(=O)c2c([nH]c(=O)n2CCCCN2CCN(c3cccc(Cl)c3)CC2)n(C)c1=O`, the pKi is 6.59 in assay [1], 7.22 in assay [2] and 5.44 in assay [3].

In the case of `CCCOc1nc2c(c(=O)n(C)c(=O)n2C)n1CCCN1CCN(c2ccccc2OC)CC1`, the results for the pKi in assay [1], in assay [2] and in assay [3] were 6.50, 6.27 and 6.48, respectively.

With `Cn1c(=O)c2c([nH]c(=O)n2CCCN2CCN(c3ccccc3)CC2)n(C)c1=O`, the pKi in assay [1] is 5.38; in assay [2], 6.64; in assay [3] it was 4.86.

Consider `Cn1c(=O)c2c([nH]c(=O)n2CCCN2CCN(c3cccc(Cl)c3)CC2)n(C)c1=O`, for which the results for the pKi in assay [1], in assay [2] and in assay [3] were 5.95, 7.24 and 5.73, respectively.

As for `CCOc1nc2c(c(=O)n(C)c(=O)n2C)n1CCCN1CCN(c2cccc(Cl)c2)CC1`, the pKi was 6.72 in assay [1], 7.64 in assay [2] and 6.89 in assay [3].

On to `CCCOc1nc2c(c(=O)n(C)c(=O)n2C)n1CCCN1CCc2ccccc2C1`, for which the figures for the pKi in assay [1], in assay [2] and in assay [3] were 6.00, 5.58 and 5.36, respectively.

For `CCOc1nc2c(c(=O)n(C)c(=O)n2C)n1CCCN1CCN(c2ccccc2OC)CC1`, the negative-log Ki (pKi) in assay [1] is 7.08; in assay [2], 6.01; in assay [3], 6.39.

`CCOc1nc2c(c(=O)n(C)c(=O)n2C)n1CCCN1CCc2ccccc2C1`: the values for the pKi in assay [1], in assay [2] and in assay [3] were 5.97, 6.23 and 5.24, respectively.

On to `Cn1c(=O)c2c([nH]c(=O)n2CCCN2CCc3ccccc3C2)n(C)c1=O`, for which the pKi in assay [1] is 5.20; in assay [2], 5.10; in assay [3] it was 4.78.

Turning to `CCOc1nc2c(c(=O)n(C)c(=O)n2C)n1CCCCN1CCN(c2cccc(Cl)c2)CC1`, the values for the pKi in assay [1], in assay [2] and in assay [3] were 7.92, 7.82 and 7.29, respectively.

As to `CCCOc1nc2c(c(=O)n(C)c(=O)n2C)n1CCCCN1CCN(c2ccccc2OC)CC1`, the values for the pKi in assay [1], in assay [2] and in assay [3] were 7.72, 6.82 and 6.80, respectively.

Turning to `CCOc1nc2c(c(=O)n(C)c(=O)n2C)n1CCCCN1CCc2ccccc2C1`, the pKi in assay [1] was 6.37; in assay [2], 5.71; in assay [3], 7.08.
